Experiments:
[1] = Biodistribution in rat muscle was determined after 240 min of intravenous administration of the compound; [125I]- is used as radioactive isotope; assay type: ADME, organism-based, Muscle tissue; settings: in vivo, 4 h
Method in brief: (§1)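 Rats, three per group, under ether anaesthesia, received 10 μCi of [¹²⁵I]-labelled tracer in 0.2 mL saline into the femoral vein. They were killed by cardiac excision under ether at each time point. Organs were removed, weighed and counted. Percent dose per organ was calculated against counts of a 1% aliquot of the injected dose (100-fold diluted) counted at the same time.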

[2] = Regional brain distribution in rat cortex was determined after 2 min of intravenous administration of the compound; [125I]- is used as radioactive isotope; assay type: ADME; settings: in vivo
Method in brief: (§2)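 Rats, three per group, injected with 10 μCi tracer in 0.2 mL saline via the femoral vein under ether anesthesia and killed by cardiac excision at the stated time. Cortex (frontal plus occipital), striatum, hippocampus, cerebellum and hypothalamus were dissected, weighed and gamma-counted. Values are % dose/g, calculated by comparison with counts of a 100-fold diluted aliquot of the injected dose.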

[3] = Distribution ratio in hypothalamus and cerebellum was determined after 120 min of intravenous administration of the compound; [125I]- is used as radioactive isotope; assay type: ADME, tissue-based; settings: rat, 2 h
Method in brief: (§3)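 After femoral-vein injection of 10 μCi [¹²⁵I] tracer in 0.2 mL saline under ether anaesthesia (three rats per group), brain regions were dissected, weighed and counted: cortex (frontal plus occipital), hippocampus, hypothalamus and cerebellum. %dose/g was calculated against a diluted injected-dose standard. Ratio = (region − cerebellum)/cerebellum on a %dose/g basis, with cerebellum as the background region.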

[4] = Biodistribution in rat liver was determined after 11 hours of intravenous administration of the compound; [125I]- is used as radioactive isotope; assay type: ADME, organism-based; settings: in vivo
Method in brief: (§4)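 Rats under ether anesthesia, three per group, received 10 μCi tracer in 0.2 mL saline into the femoral vein. They were killed by cardiac excision under ether at each time point. Organs were removed, weighed and counted. Percent dose per organ was calculated against a 1%-of-injected-dose standard counted at the same time.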

[5] = Distribution ratio in hypothalamus and cerebellum was determined after 60 min of intravenous administration of the compound; [125I]- is used as radioactive isotope; assay type: ADME, tissue-based; settings: rat, 1 h
Method in brief: (§5)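 Rats, three per group, given 10 μCi tracer in 0.2 mL saline into the femoral vein under ether anesthesia, then killed by cardiac excision at the stated time. Brain regions were dissected, weighed and counted. Percent dose/g was calculated against a 1% diluted aliquot of the injected dose. The ratio is (region − cerebellum)/cerebellum on a % dose/g basis, with cerebellum as background.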

[6] = Distribution ratio in hypothalamus and cerebellum was determined after 24 hours of intravenous administration of the compound; [125I]- is used as radioactive isotope; assay type: ADME, tissue-based; settings: rat; method in brief: as §3
[7] = Biodistribution in rat kidney was determined after 30 min of intravenous administration of the compound; [125I]- is used as radioactive isotope; assay type: ADME, organism-based; settings: in vivo, 0.5 h; method in brief: as §4
[8] = Biodistribution in rat spleen was determined after 11 hours of intravenous administration of the compound; [125I]- is used as radioactive isotope; assay type: ADME, organism-based; settings: in vivo; method in brief: as §1
[9] = Regional brain distribution in rat striatum was determined after 120 min of intravenous administration of the compound; [125I]- is used as radioactive isotope; assay type: ADME, tissue-based; settings: in vivo, 2 h; method in brief: as §2
[10] = Biodistribution in rat skin was determined after 11 hours of intravenous administration of the compound; [125I]- is used as radioactive isotope; assay type: ADME, organism-based, Zone of skin; settings: in vivo; method in brief: as §1
[11] = Biodistribution in rat liver was determined after 30 min of intravenous administration of the compound; [125I]- is used as radioactive isotope; assay type: ADME, organism-based; settings: in vivo, 0.5 h; method in brief: as §4
[12] = Regional brain distribution in rat striatum was determined after 60 min of intravenous administration of the compound; [125I]- is used as radioactive isotope; assay type: ADME, tissue-based; settings: in vivo, 1 h; method in brief: as §2
[13] = Biodistribution in rat spleen was determined after 240 min of intravenous administration of the compound; [125I]- is used as radioactive isotope; assay type: ADME, organism-based; settings: in vivo, 4 h; method in brief: as §1
[14] = Regional brain distribution in rat cerebellum was determined after 120 min of intravenous administration of the compound; [125I]- is used as radioactive isotope; assay type: ADME, tissue-based; settings: in vivo, 2 h; method in brief: as §2
[15] = Biodistribution in rat lung was determined after 60 min of intravenous administration of the compound; [125I]- is used as radioactive isotope; assay type: ADME, organism-based; settings: in vivo, 1 h; method in brief: as §4
[16] = Distribution ratio in hypothalamus and cerebellum was determined after 30 min of intravenous administration of the compound; [125I]- is used as radioactive isotope; assay type: ADME, tissue-based; settings: rat, 0.5 h; method in brief: as §5
[17] = Regional brain distribution in rat cortex was determined after 6 hours of intravenous administration of the compound; [125I]- is used as radioactive isotope; assay type: ADME; settings: in vivo; method in brief: as §2
[18] = Distribution ratio in striatum and cerebellum was determined after 60 min of intravenous administration of the compound; [125I]- is used as radioactive isotope; assay type: ADME, tissue-based; settings: rat, 1 h; method in brief: as §5
[19] = Distribution ratio in cortex and cerebellum was determined after 60 min of intravenous administration of the compound; [125I]- is used as radioactive isotope; assay type: ADME, tissue-based; settings: rat, 1 h; method in brief: as §3
[20] = Biodistribution in rat brain was determined after 240 min of intravenous administration of the compound; [125I]- is used as radioactive isotope; assay type: ADME, organism-based; settings: in vivo, 4 h; method in brief: as §4
[21] = Biodistribution in rat brain was determined after 120 min of intravenous administration of the compound; [125I]- is used as radioactive isotope; assay type: ADME, organism-based; settings: in vivo, 2 h; method in brief: as §4
[22] = Biodistribution in rat lung was determined after 11 hours of intravenous administration of the compound; [125I]- is used as radioactive isotope; assay type: ADME, organism-based; settings: in vivo; method in brief: as §4
[23] = Biodistribution in rat muscle was determined after 60 min of intravenous administration of the compound; [125I]- is used as radioactive isotope; assay type: ADME, organism-based, Muscle tissue; settings: in vivo, 1 h; method in brief: as §1
[24] = Regional brain distribution in rat hippocampus was determined after 2 min of intravenous administration of the compound; [125I]- is used as radioactive isotope; assay type: ADME, tissue-based; settings: in vivo; method in brief: as §2
[25] = Regional brain distribution in rat hypothalamus was determined after 6 hours of intravenous administration of the compound; [125I]- is used as radioactive isotope; assay type: ADME, tissue-based; settings: in vivo; method in brief: as §2
[26] = Biodistribution in rat muscle was determined after 2 min of intravenous administration of the compound; [125I]- is used as radioactive isotope; assay type: ADME, organism-based, Muscle tissue; settings: in vivo; method in brief: as §1
[27] = Biodistribution in rat kidney was determined after 240 min of intravenous administration of the compound; [125I]- is used as radioactive isotope; assay type: ADME, organism-based; settings: in vivo, 4 h; method in brief: as §4
[28] = Regional brain distribution in rat cortex was determined after 240 min of intravenous administration of the compound; [125I]- is used as radioactive isotope; assay type: ADME; settings: in vivo, 4 h; method in brief: as §2
[29] = Biodistribution in rat brain was determined after 2 min of intravenous administration of the compound; [125I]- is used as radioactive isotope; assay type: ADME, organism-based; settings: in vivo; method in brief: as §4
[30] = Biodistribution in rat lung was determined after 24 hours of intravenous administration of the compound; [125I]- is used as radioactive isotope; assay type: ADME, organism-based; settings: in vivo; method in brief: as §4
[31] = Biodistribution in rat skin was determined after 60 min of intravenous administration of the compound; [125I]- is used as radioactive isotope; assay type: ADME, organism-based, Zone of skin; settings: in vivo, 1 h; method in brief: as §1
[32] = Biodistribution in rat brain was determined after 11 hours of intravenous administration of the compound; [125I]- is used as radioactive isotope; assay type: ADME, organism-based; settings: in vivo; method in brief: as §4
[33] = Biodistribution in rat blood was determined after 120 min of intravenous administration of the compound; [125I]- is used as radioactive isotope; assay type: ADME, organism-based; settings: in vivo, 2 h; method in brief: as §4
[34] = Distribution ratio in hippocampus and cerebellum was determined after 11 hrs of intravenous administration of the compound; [125I]- is used as radioactive isotope; assay type: ADME, tissue-based; settings: rat; method in brief: as §3

CN(C)Cc1ccccc1Oc1ccc(I)cc1N
Dose [1]: 6.27%
Dose/g [2]: 1.16%
Dose/g [3]: 3.49%
Dose [4]: 2.64%
Dose/g [5]: 1.92%
Dose/g [6]: 0.23%
Dose [7]: 2.67%
Dose [8]: 0.09%
Dose/g [9]: 0.72%
Dose [10]: 10.9%
Dose [11]: 7.1%
Dose/g [12]: 1.02%
Dose [13]: 0.13%
Dose/g [14]: 0.21%
Dose [15]: 1.79%
Dose/g [16]: 1.06%
Dose/g [17]: 0.04%
Dose/g [18]: 1.51%
Dose/g [19]: 1.35%
Dose [20]: 0.33%
Dose [21]: 1.08%
Dose [22]: 0.16%
Dose [23]: 12.9%
Dose/g [24]: 0.86%
Dose/g [25]: 0.09%
Dose [26]: 25.9%
Dose [27]: 0.61%
Dose/g [28]: 0.12%
Dose [29]: 1.77%
Dose [30]: 0.04%
Dose [31]: 13.9%
Dose [32]: 0.02%
Dose [33]: 3.15%
Dose/g [34]: 0.09%

— ChEMBL document CHEMBL1137220, “2-(2-(dimethylaminomethyl)phenoxy)-5-iodophenylamine: an improved serotonin transporter imaging agent” (J Med Chem, 2004)
